ChEMBL document CHEMBL1145920 (J Med Chem, 2003)
In brackets after ≈: the same amount, converted by molar mass. Values belong to the molecule of their own block, whether it stands above or below them.

Tests used:
[1] = target: T1, Vascular endothelial growth factor receptor 2 (Homo sapiens, UniProt P35968); experiment: In vitro inhibitory concentration against human vascular endothelial growth factor receptor 2
Summary of the method: (§1)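 Baculovirus-expressed human kinase cytoplasmic domains; ELISA-type assay with time-resolved fluorescence readout (Eu-N1 antiphosphotyrosine antibody). […] For VEGF-R2, PLC-γ/GST fusion substrate and 15 min at 37 °C.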

[2] = target: T1, Vascular endothelial growth factor receptor 2; experiment: Inhibition of Vascular endothelial growth factor receptor 2 autophosphorylation by VEGF in human umbilical vein endothelial cells (HUVECs) at 200 nM; assay type: cell-based; details: HUVEC
Summary of the method: (§2)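 Subconfluent HUVECs serum-starved 1 h at 37 °C in EBM-2 with 0.05% BSA, with drug or DMSO present, then stimulated with 10 ng/mL human VEGF for 5 min. Lysates protein-normalized, anti-VEGF-R2 immunoprecipitated, run on SDS-PAGE, antiphosphotyrosine immunoblot, ECL.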

[3] = target: T1, Vascular endothelial growth factor receptor 2; experiment: Inhibition of Vascular endothelial growth factor receptor 2 autophosphorylation by VEGF in human umbilical vein endothelial cells (HUVECs) at 10 nM; assay type: cell-based; details: HUVEC; summary of the method: as §2
[4] = target: T1, Vascular endothelial growth factor receptor 2; experiment: Inhibition of Vascular endothelial growth factor receptor 2 autophosphorylation by VEGF in human umbilical vein endothelial cells (HUVECs) at 100 nM; assay type: cell-based; details: HUVEC; summary of the method: as §2
Mus musculus [5] = experiment: Antitumor activity against SVR tumor growth in mice by administration of 23.8 mg/kg b.i.d.; assay type: functional; details: oral
Summary of the method: (§3)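 Female athymic nu/nu mice, 6–8 weeks old; 1×10^6 SVR murine angiosarcoma cells implanted sc in right flank with Matrigel (1:1 v/v). At tumor volumes of 80–180 mm³, randomized (usually 8–10/group) and dosed orally b.i.d. (T = 0, 8 h), 0.35–23.8 mg/kg at 100 μL/dose; vehicles PG:Tween 80 (1:1) or 1% HOAc. Caliper tumor volumes every 3–4 days; Mann–Whitney test.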

[6] = target: T1, Vascular endothelial growth factor receptor 2; experiment: Inhibition of Vascular endothelial growth factor receptor 2 autophosphorylation by VEGF in human umbilical vein endothelial cells (HUVECs) at 50 nM; assay type: cell-based; details: HUVEC; summary of the method: as §2
[7] = Plasma level in rats at 30 mg/kg; assay type: ADME, organism-based; design: dose 30 mg/kg; details: rat
Summary of the method: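 Fasted adult male Sprague–Dawley rats (n = 3) given a single oral gavage dose at 2 mL/kg in 3:1 gelucire/PG vehicle. Plasma prepared by acetonitrile protein precipitation and analyzed by HPLC–tandem MS.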

[8] = Solubility was determined; assay type: physicochemical
[9] = target: Cyclin-dependent kinase 1/cyclin B (Homo sapiens, UniProt P06493); experiment: Inhibition of Cyclin-dependent kinase 1-cyclin B; assay type: protein-complex assay
Summary of the method: (§4)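 Enzymes were baculovirus-expressed recombinant human cytoplasmic domains: CDK1/cyclinB and CHK1.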

[10] = target: Fibroblast growth factor receptor 1 (Homo sapiens, UniProt P11362); experiment: Inhibition of Fibroblast growth factor receptor 1
Mus musculus [11] = experiment: Inhibition of murine SVR angiosarcoma in mice administered b.i.d. for 10 days; assay type: functional; details: oral, 240 h, read-out: MED; summary of the method: as §3
Mus musculus [12] = experiment: In vivo antitumor activity against SVR tumor growth in nude mice by oral administration of 10 mg/kg b.i.d. for 10 days; assay type: functional; details: 240 h; summary of the method: as §3
Mus musculus [13] = experiment: Antitumor activity against SVR tumor growth in mice by administration of 20 mg/kg b.i.d.; assay type: functional; details: oral; summary of the method: as §3
[14] = target: Mitogen-activated protein kinase 14 (Homo sapiens, UniProt Q16539); experiment: Inhibition of Mitogen-activated protein kinase p38 alpha
Chain of Mitogen-activated protein kinase 14 (Q16539 whole entry): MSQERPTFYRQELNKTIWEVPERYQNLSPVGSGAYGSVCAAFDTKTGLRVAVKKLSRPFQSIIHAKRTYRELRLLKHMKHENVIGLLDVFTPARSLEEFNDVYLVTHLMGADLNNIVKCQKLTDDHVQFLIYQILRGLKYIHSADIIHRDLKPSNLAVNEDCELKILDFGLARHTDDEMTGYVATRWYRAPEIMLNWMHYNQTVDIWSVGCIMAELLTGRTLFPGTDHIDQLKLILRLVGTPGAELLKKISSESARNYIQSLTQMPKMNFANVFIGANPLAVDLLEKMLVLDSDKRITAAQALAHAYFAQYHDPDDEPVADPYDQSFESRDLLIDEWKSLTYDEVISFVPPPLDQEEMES
Summary of the method: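 Enzyme was activated recombinant human GST-p38α.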

[15] = target: Protein kinase C, PKC; classical (Rattus norvegicus, UniProt P05696+P68403+P63319); experiment: Inhibition of rat brain Protein kinase C
Summary of the method: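 Enzyme was purified rat brain PKC, a mixture of the Ca2+-dependent α, β and γ isozymes.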

[16] = target: Serine/threonine-protein kinase Chk2 (Homo sapiens, UniProt O96017); experiment: Inhibition of Serine/threonine-protein kinase Chk2 (CDS1 receptor)
[17] = target: T2, Serine/threonine-protein kinase Chk1 (Homo sapiens, UniProt O14757); experiment: Inhibition of Serine/threonine-protein kinase Chk1; summary of the method: as §4
T2 sequence (O14757 whole entry): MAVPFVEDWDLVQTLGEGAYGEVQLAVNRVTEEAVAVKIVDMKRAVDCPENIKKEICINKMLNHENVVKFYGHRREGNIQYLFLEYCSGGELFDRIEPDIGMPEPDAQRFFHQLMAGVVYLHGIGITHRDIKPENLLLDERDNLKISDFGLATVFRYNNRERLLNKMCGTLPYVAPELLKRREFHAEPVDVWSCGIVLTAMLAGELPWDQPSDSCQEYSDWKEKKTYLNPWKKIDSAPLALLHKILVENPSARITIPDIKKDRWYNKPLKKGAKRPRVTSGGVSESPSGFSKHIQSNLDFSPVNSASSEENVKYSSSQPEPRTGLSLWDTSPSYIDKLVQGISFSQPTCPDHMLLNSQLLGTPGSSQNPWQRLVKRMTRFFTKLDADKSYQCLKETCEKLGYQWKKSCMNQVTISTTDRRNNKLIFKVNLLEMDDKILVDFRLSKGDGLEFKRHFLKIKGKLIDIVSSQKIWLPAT

[18] = target: Vascular endothelial growth factor receptor 3 (Homo sapiens, UniProt P35916); experiment: Inhibition of Vascular endothelial growth factor receptor 3
Chain of Vascular endothelial growth factor receptor 3 (P35916 whole entry, the tested form may be a part): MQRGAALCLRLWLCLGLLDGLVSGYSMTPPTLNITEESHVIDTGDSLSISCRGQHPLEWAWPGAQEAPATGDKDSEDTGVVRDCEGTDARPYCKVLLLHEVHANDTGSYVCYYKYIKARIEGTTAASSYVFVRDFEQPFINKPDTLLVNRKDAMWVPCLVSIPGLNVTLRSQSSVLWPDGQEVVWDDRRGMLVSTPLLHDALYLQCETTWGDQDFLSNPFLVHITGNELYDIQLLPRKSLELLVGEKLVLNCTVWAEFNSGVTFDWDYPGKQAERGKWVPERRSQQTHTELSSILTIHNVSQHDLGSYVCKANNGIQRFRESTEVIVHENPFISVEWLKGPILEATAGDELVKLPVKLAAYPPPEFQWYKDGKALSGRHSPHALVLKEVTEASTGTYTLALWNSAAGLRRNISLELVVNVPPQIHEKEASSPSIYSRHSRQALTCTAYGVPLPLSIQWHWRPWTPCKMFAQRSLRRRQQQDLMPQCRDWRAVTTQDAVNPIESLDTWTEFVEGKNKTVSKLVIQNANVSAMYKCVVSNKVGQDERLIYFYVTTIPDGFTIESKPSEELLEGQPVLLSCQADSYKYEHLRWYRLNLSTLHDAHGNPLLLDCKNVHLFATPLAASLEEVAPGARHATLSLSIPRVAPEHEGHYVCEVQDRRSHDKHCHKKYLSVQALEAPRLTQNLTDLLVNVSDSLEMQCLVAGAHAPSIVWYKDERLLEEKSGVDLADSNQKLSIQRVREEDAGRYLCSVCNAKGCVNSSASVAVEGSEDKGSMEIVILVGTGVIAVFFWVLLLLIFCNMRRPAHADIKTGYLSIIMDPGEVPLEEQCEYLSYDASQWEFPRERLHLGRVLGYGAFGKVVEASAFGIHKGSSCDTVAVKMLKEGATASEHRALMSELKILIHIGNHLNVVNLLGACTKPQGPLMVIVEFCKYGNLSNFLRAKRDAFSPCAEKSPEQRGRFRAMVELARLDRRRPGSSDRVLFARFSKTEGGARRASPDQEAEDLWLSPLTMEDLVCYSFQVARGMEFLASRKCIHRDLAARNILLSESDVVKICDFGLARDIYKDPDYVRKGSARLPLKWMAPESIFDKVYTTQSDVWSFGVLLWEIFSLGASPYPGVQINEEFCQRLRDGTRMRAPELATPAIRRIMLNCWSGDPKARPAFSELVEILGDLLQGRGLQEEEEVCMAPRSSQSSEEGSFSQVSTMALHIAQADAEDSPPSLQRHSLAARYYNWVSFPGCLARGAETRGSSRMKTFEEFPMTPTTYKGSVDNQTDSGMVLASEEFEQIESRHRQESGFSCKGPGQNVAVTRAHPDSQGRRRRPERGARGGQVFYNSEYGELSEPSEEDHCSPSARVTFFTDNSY
Summary of the method: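 Recombinant human VEGF-R3 cytoplasmic domain was expressed in baculovirus-infected insect cells and assayed by ELISA as for VEGF-R2, with PLC-γ/GST fusion substrate. […] Read-out was Eu-antiphosphotyrosine time-resolved fluorescence.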

[19] = target: Vascular endothelial growth factor receptor 1 (Homo sapiens, UniProt P17948); experiment: Inhibition of Vascular endothelial growth factor receptor 1; summary of the method: as §1
Chain of Vascular endothelial growth factor receptor 1 (P17948 whole entry): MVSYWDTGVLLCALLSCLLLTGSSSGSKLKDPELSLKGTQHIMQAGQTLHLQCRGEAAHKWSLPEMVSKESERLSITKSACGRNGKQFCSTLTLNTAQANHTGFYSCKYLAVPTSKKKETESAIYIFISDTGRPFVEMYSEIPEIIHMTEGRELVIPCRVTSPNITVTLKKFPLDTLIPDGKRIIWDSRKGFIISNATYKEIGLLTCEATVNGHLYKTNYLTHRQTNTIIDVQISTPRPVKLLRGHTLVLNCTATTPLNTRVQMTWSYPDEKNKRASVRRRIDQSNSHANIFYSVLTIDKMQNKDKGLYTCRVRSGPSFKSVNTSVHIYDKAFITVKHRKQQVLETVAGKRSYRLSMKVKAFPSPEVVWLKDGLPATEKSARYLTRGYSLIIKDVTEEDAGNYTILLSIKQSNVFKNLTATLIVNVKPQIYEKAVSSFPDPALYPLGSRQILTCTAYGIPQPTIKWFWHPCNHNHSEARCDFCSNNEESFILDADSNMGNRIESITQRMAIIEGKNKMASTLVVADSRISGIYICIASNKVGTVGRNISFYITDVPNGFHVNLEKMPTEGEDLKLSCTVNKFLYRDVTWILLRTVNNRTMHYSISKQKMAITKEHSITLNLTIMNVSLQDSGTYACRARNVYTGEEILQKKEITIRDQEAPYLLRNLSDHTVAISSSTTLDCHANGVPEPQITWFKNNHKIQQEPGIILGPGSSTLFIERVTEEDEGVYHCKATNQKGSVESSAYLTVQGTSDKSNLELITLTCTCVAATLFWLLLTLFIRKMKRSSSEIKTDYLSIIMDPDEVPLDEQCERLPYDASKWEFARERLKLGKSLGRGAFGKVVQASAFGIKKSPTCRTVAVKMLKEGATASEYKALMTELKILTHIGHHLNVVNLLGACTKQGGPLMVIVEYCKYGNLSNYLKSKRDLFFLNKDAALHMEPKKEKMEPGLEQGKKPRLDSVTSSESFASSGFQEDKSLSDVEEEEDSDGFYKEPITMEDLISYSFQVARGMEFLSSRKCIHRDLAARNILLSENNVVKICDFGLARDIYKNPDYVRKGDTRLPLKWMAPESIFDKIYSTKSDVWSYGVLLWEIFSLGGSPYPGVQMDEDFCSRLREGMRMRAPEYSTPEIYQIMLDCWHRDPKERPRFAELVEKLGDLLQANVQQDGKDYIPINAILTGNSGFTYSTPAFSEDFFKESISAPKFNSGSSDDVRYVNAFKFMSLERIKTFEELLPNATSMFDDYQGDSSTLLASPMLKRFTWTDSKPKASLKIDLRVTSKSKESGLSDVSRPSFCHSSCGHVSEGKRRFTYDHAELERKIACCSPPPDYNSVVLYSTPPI

Angiopoietin-1 receptor = Angiopoietin-1 receptor (Homo sapiens, UniProt Q02763); experiment: Inhibition of Tyrosine protein kinase receptor TIE-2; summary of the method: as §1
[20] = target: T3, Receptor-type tyrosine-protein kinase FLT3 (Homo sapiens, UniProt P36888); experiment: Inhibition of Tyrosine-protein kinase receptor FLT3 (fms-related tyrosine kinase 3) receptor
T3 sequence (P36888 whole entry): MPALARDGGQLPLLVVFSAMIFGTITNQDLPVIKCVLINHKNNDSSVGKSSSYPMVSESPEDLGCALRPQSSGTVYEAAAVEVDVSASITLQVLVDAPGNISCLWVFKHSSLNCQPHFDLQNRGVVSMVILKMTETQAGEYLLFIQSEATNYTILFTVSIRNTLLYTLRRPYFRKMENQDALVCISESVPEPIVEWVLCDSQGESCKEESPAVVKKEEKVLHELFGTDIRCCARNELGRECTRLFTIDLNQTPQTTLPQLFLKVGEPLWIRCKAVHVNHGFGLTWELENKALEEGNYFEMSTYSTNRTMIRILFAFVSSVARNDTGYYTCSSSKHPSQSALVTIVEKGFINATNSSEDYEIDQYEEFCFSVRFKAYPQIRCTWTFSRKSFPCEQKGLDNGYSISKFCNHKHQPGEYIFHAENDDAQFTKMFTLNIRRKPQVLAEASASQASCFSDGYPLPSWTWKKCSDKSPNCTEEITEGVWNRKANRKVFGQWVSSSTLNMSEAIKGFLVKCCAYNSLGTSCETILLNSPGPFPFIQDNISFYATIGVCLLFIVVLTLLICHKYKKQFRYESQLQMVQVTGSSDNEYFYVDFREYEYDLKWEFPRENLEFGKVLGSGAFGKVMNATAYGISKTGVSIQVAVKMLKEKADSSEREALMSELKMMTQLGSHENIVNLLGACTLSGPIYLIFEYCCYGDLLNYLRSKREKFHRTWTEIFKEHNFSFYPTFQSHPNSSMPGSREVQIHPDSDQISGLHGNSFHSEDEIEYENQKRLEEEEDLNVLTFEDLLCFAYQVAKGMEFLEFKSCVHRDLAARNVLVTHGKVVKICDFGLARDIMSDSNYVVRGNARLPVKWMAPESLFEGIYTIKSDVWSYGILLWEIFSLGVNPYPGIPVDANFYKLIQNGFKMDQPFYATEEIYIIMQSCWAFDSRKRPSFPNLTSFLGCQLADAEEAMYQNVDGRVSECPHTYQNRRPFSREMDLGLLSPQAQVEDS
Summary of the method: (§5)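 Recombinant human cytoplasmic kinase domains (TrkA, Flt-3) expressed in baculovirus-infected insect cells. […] Eu-N1 antiphosphotyrosine detection by time-resolved fluorescence.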

[21] = target: Mitogen-activated protein kinase 8 (Homo sapiens, UniProt P45983); experiment: Inhibition of c-Jun N-terminal kinase 1-beta 1
Chain of Mitogen-activated protein kinase 8 (P45983 whole entry): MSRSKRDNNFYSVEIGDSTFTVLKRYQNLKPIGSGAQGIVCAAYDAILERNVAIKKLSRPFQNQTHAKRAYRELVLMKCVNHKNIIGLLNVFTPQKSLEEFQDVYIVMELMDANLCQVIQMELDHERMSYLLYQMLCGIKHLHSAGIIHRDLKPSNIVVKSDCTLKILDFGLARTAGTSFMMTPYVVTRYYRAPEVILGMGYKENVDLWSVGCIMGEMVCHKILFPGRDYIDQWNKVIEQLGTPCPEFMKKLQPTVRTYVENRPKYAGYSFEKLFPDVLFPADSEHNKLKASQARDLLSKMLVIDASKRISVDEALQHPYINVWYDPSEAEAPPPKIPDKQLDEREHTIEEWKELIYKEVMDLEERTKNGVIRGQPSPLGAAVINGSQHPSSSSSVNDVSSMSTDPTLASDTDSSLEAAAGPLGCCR

[22] = target: High affinity nerve growth factor receptor (Homo sapiens, UniProt P04629); experiment: Inhibition of TrkA receptor; summary of the method: as §5
[23] = target: T1, Vascular endothelial growth factor receptor 2; experiment: Inhibition of human Vascular endothelial growth factor receptor 2
Summary of the method: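 Baculovirus-expressed recombinant human VEGF-R2 cytoplasmic domain was assayed by ELISA with a GST–phospholipase C-γ fusion substrate. […] Eu-N1 antiphosphotyrosine was added for 1 h at 37 °C and read by time-resolved fluorescence. IC50 came from nonlinear sigmoidal fits, averaging at least 3 determinations.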

[24] = target: Mast/stem cell growth factor receptor Kit (Homo sapiens, UniProt P10721); experiment: Inhibition of Proto-oncogene tyrosine-protein kinase Kit
[25] = target: T1, Vascular endothelial growth factor receptor 2; details: HUVEC, 100 nM
[26] = target: T1, Vascular endothelial growth factor receptor 2; details: HUVEC, 10 nM
[27] = target: T4, Vascular endothelial growth factor receptor (Homo sapiens) (UniProt P17948+P35916+P35968); details: HUVEC, 100 nM
T4 sequence (P17948 whole entry, looked up): as the sequence (P17948 whole entry) above
T4 sequence (P35916 whole entry, looked up): as the sequence (P35916 whole entry, the tested form may be a part) above
T4 sequence (P35968 whole entry, looked up): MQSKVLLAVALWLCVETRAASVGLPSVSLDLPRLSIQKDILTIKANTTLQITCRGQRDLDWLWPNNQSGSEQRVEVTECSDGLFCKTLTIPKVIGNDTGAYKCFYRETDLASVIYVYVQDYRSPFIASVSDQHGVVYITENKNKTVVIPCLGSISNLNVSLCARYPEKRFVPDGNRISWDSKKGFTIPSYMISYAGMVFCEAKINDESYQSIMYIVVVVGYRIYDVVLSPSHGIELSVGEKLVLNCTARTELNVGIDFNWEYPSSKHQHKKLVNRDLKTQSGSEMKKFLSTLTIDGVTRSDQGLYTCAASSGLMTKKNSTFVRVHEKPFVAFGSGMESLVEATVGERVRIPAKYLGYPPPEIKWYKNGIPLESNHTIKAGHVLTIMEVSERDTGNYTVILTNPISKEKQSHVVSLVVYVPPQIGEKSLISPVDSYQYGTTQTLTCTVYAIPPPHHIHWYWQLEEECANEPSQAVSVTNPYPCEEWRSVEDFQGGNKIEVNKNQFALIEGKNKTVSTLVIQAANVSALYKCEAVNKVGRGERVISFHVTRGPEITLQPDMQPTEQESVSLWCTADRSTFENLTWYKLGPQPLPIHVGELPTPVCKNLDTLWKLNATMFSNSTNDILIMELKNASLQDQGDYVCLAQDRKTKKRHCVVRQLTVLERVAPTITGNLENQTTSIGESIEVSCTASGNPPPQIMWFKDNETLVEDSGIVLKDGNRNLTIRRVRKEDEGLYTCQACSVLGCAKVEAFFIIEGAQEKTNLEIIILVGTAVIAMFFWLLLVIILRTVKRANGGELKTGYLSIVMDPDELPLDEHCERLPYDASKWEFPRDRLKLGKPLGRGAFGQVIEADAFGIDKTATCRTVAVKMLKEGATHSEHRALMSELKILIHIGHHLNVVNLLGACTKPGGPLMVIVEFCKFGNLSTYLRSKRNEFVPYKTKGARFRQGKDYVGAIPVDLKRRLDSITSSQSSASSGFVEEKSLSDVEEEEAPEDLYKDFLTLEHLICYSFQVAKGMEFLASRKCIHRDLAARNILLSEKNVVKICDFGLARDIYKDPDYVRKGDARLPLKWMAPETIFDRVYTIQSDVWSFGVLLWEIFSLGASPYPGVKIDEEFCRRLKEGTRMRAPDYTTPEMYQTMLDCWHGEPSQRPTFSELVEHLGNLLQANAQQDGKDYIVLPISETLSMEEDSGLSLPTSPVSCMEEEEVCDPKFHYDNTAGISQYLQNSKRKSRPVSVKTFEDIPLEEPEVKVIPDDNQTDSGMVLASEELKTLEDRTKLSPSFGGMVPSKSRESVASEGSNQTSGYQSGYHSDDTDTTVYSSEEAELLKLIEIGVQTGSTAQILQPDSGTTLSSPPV

[28] = target: T4, Vascular endothelial growth factor receptor (Homo sapiens); details: HUVEC, 40 nM
[29] = target: T4, Vascular endothelial growth factor receptor (Homo sapiens); details: Capillary, HUVEC, 400 nM

T1 sequence (P35968 whole entry, the tested form may be a part): as the sequence (P35968 whole entry, looked up) above

Structure (SMILES): Cc1ccc2c(c1)c1c3c(c4c(c1n2CCCO)Cc1ccccc1-4)C(=O)NC3
- IC50 [1]: 163 nM

Structure (SMILES): CC(C)SCc1ccc2c(c1)c1c3c(c4c(c1n2CCCO)Cc1ccccc1-4)C(=O)NC3
- inhibition [2]: 100%

Structure (SMILES): O=C1NCc2c3c(c4[nH]c5ccccc5c4c21)Cc1ccccc1-3
- IC50 [1]: 414 nM

Structure (SMILES): CC(C)OCc1ccc2c(c1)c1c3c(c4c(c1n2CCCOC(=O)CN(C)C)Cc1ccccc1-4)C(=O)NC3 [CEP-7055]
- inhibition in vivo at 23.8 mg/kg (Mus musculus [5]): 70%

Structure (SMILES): CC[C@@H](C)OCc1ccc2c(c1)c1c3c(c4c(c1n2CCCO)Cc1ccccc1-4)C(=O)NC3
- inhibition [6]: 100%

Structure (SMILES): CCSCc1ccc2c(c1)c1c3c(c4c(c1n2CCCO)Cc1ccccc1-4)C(=O)NC3
- inhibition [2]: 100%

Structure (SMILES): CC(=O)c1ccc2c(c1)c1c3c(c4c(c1n2CCCO)Cc1ccccc1-4)C(=O)NC3
- IC50 [1]: 187 nM

Structure (SMILES): O=C1NCc2c1c1c(c3c2c2cc(Br)ccc2n3CCCO)Cc2ccccc2-1
- IC50 [1]: 104 nM

Structure (SMILES): CC(C)OCc1ccc2c(c1)c1c3c(c4c(c1n2CCCO)Cc1ccccc1-4)C(=O)NC3 [CEP-5214]
- Cmax [7]: 100 ng/mL
- solubility [8]: 10 µg/mL (≈ 22.7 µM)
- IC50 [9]: > 10000 nM
- IC50 [10]: 162 nM
- minimal effective dose (Mus musculus [11]): 3 mg/kg
- inhibition in vivo at 10 mg/kg (Mus musculus [12]): 57%
- inhibition in vivo at 20 mg/kg (Mus musculus [13]): 70%
- IC50 [14]: > 10000 nM
- IC50 [15]: > 10000 nM
- IC50 [16]: > 3000 nM
- IC50 [17]: > 3000 nM
- IC50 [18]: 4 nM
- IC50 [19]: 16 nM
- IC50 (Angiopoietin-1 receptor): > 10000 nM
- IC50 [20]: 1.6 nM
- IC50 [21]: 448 nM
- IC50 [22]: > 3000 nM
- IC50 [23]: 8 nM
- IC50 [24]: 57 nM
- inhibition [25]: 100%
- inhibition [26]: 75%
- inhibition [27]: 75%
- inhibition [28]: 21%
- inhibition [29]: 89%

Structure (SMILES): O=Cc1ccc2c(c1)c1c3c(c4c(c1n2CCCO)Cc1ccccc1-4)C(=O)NC3
- IC50 [1]: 105 nM

Structure (SMILES): CCCCOCc1ccc2c(c1)c1c3c(c4c(c1n2CCCO)Cc1ccccc1-4)C(=O)NC3
- inhibition [2]: 100%

Structure (SMILES): CC(C)[S+]([O-])Cc1ccc2c(c1)c1c3c(c4c(c1n2CCCO)Cc1ccccc1-4)C(=O)NC3 (configuration not stated)
- IC50 [1]: 309 nM

Next, values leading:

- IC50 [1]: 276 nM
Structure (SMILES): CC(C)CCOCc1ccc2c(c1)c1c3c(c4c(c1n2CCCO)Cc1ccccc1-4)C(=O)NC3

- inhibition [3]: 25%
- inhibition [4]: 100%
Structure (SMILES): COC(C)c1ccc2c(c1)c1c3c(c4c(c1n2CCCO)Cc1ccccc1-4)C(=O)NC3 (configuration not stated)

- IC50 [1]: 35 nM
Structure (SMILES): CCC(CC)OCc1ccc2c(c1)c1c3c(c4c(c1n2CCCO)Cc1ccccc1-4)C(=O)NC3

- inhibition [3]: 75%
- inhibition [4]: 100%
Structure (SMILES): CCOCc1ccc2c(c1)c1c3c(c4c(c1n2CCCO)Cc1ccccc1-4)C(=O)NC3

- inhibition [6]: 100%
Structure (SMILES): CC[C@H](C)OCc1ccc2c(c1)c1c3c(c4c(c1n2CCCO)Cc1ccccc1-4)C(=O)NC3

- inhibition [3]: 100%
- inhibition [6]: 100%
Structure (SMILES): CC(C)(C)OCc1ccc2c(c1)c1c3c(c4c(c1n2CCCO)Cc1ccccc1-4)C(=O)NC3

- inhibition [2]: 100%
Structure (SMILES): CCCOCc1ccc2c(c1)c1c3c(c4c(c1n2CCCO)Cc1ccccc1-4)C(=O)NC3

- IC50 [1]: 110 nM
Structure (SMILES): O=C1NCc2c1c1c(c3[nH]c4ccccc4c23)Cc2ccccc2-1

- IC50 [1]: 55 nM
Structure (SMILES): CC(C)OCc1ccc2[nH]c3c4c(c5c(c3c2c1)CNC5=O)-c1ccccc1C4
